Laboratory results: ChEMBL document CHEMBL1124549, “N-azamonobactams. 2. Synthesis of some N-iminoacetic acid and N-glycyl analogues” (1989)
Converted amounts (≈) assume the structure as drawn.

Experiments:
Format in all cases: functional
Citrobacter koseri = test: In vitro antibacterial activity against J-82-24 strain of Citrobacter diversus
Method in brief: (§1)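 Agar dilution on Mueller-Hinton agar holding 2-fold decreasing drug concentrations. Agar surfaces were spot-inoculated with (1-5) × 10^4 CFU per strain using a replicating device. Plates were incubated 18 h at 35 °C. MIC was recorded as the lowest concentration inhibiting growth of the strain.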

Escherichia coli [1] = test: In vitro antibacterial activity against ATCC 25922 strain of Escherichia coli; method in brief: as §1
Enterobacter cloacae [2] = test: In vitro antibacterial activity against K-84-10 strain of Enterobacter cloacae
Enterobacter cloacae [3] = test: In vitro antibacterial activity against MOR-84-30 strain of Enterobacter cloacae
Escherichia coli [4] = test: In vitro antibacterial activity against MOR-84-20 strain of Escherichia coli; method in brief: as §1
Escherichia coli [5] = test: In vitro antibacterial activity against VGH-84-19 strain of Escherichia coli; method in brief: as §1
Klebsiella pneumoniae [6] = test: In vitro antibacterial activity against MOR-84-24 strain of Klebsiella pneumoniae; method in brief: as §1
Klebsiella pneumoniae [7] = test: In vitro antibacterial activity against CMC-84-31 strain of Klebsiella pneumoniae; method in brief: as §1
Morganella morganii [8] = test: In vitro antibacterial activity against MOR-84-45 strain of Morganella morganii; method in brief: as §1
Morganella morganii [9] = test: In vitro antibacterial activity against VGH-84-12 strain of Morganella morganii; method in brief: as §1
[10] = In vitro antibacterial activity against IO-83-21 strain of Proteus rettgeri; details: Providencia rettgeri; method in brief: as §1
Providencia stuartii = test: In vitro antibacterial activity against CMC-83-3 strain of Providencia stuartii; method in brief: as §1
Serratia marcescens [11] = test: In vitro antibacterial activity against CMC-83-74 strain of Serratia marcescens; method in brief: as §1
Serratia marcescens [12] = test: In vitro antibacterial activity against IO-83-63 strain of Serratia marcescens; method in brief: as §1
Serratia marcescens [13] = test: In vitro antibacterial activity against MOR-84-41 strain of Serratia marcescens; method in brief: as §1
Klebsiella pneumoniae [14] = test: In vitro antibacterial activity against IO-83-5 strain of Klebsiella pneumoniae; method in brief: as §1
Morganella morganii [15] = test: In vitro antibacterial activity against CMC-84-38 strain of Morganella morganii; method in brief: as §1
Enterobacter cloacae [16] = test: In vitro antibacterial activity against VGH-84-39 strain of Enterobacter cloacae
Escherichia coli [17] = test: In vitro antibacterial activity against CMC-84-50 strain of Escherichia coli; method in brief: as §1

Row | Compound | MIC (Citrobacter koseri) [µg/mL] | MIC (Escherichia coli [1]) [µg/mL] | MIC (Enterobacter cloacae [2]) [µg/mL] | MIC (Enterobacter cloacae [3]) [µg/mL] | MIC (Escherichia coli [4]) [µg/mL] | MIC (Escherichia coli [5]) [µg/mL] | MIC (Klebsiella pneumoniae [6]) [µg/mL] | MIC (Klebsiella pneumoniae [7]) [µg/mL] | MIC (Morganella morganii [8]) [µg/mL] | MIC (Morganella morganii [9]) [µg/mL] | MIC [10] [µg/mL] | MIC (Providencia stuartii) [µg/mL] | MIC (Serratia marcescens [11]) [µg/mL] | MIC (Serratia marcescens [12]) [µg/mL] | MIC (Serratia marcescens [13]) [µg/mL] | MIC (Klebsiella pneumoniae [14]) [µg/mL] | MIC (Morganella morganii [15]) [µg/mL] | MIC (Enterobacter cloacae [16]) [µg/mL] | MIC (Escherichia coli [17]) [µg/mL]
1 | CO/N=C(/C(=O)NC1CN(/N=C/C(=O)O)C1=O)c1csc(N)n1 (stereo unspecified) | 4 (≈ 11.8 µM) | 8 (≈ 23.5 µM) | 4 (≈ 11.8 µM) | 32 (≈ 94 µM) | 2 (≈ 5.88 µM) | 2 (≈ 5.88 µM) | 8 (≈ 23.5 µM) | 2 (≈ 5.88 µM) | 16 (≈ 47 µM) | 4 (≈ 11.8 µM) | 0.12 (≈ 0.353 µM) | 2 (≈ 5.88 µM) | 16 (≈ 47 µM) | 8 (≈ 23.5 µM) | 4 (≈ 11.8 µM) | 4 (≈ 11.8 µM) | 8 (≈ 23.5 µM) | 8 (≈ 23.5 µM) | 2 (≈ 5.88 µM)
2 | CO/N=C(/C(=O)NC1CN(NCC(=O)O)C1=O)c1csc(N)n1 (stereo unspecified) | > 128 | > 128 | > 128 | > 128 | > 128 | > 128 | > 128 | > 128 | > 128 | > 128 | 64 (≈ 187 µM) | > 128 | > 128 | > 128 | > 128 | > 128 | > 128 | > 128 | > 128
3 | C=CCOC(=O)CNN1CC(NC(=O)/C(=N/OC)c2csc(N)n2)C1=O (stereo unspecified) | 16 (≈ 41.8 µM) | 8 (≈ 20.9 µM) | 8 (≈ 20.9 µM) | 64 (≈ 167 µM) | 8 (≈ 20.9 µM) | 8 (≈ 20.9 µM) | 16 (≈ 41.8 µM) | 8 (≈ 20.9 µM) | 128 (≈ 335 µM) | 64 (≈ 167 µM) | 0.5 (≈ 1.31 µM) | 32 (≈ 83.7 µM) | 128 (≈ 335 µM) | 32 (≈ 83.7 µM) | 32 (≈ 83.7 µM) | 8 (≈ 20.9 µM) | 32 (≈ 83.7 µM) | 16 (≈ 41.8 µM) | 4 (≈ 10.5 µM)
4 | C[C@H]1[C@H](NC(=O)/C(=N\OC(C)(C)C(=O)O)c2csc(N)n2)C(=O)N1S(=O)(=O)O [AZTREONAM] | 0.03 (≈ 0.0689 µM) | 0.06 (≈ 0.138 µM) | – | – | 0.06 (≈ 0.138 µM) | 0.06 (≈ 0.138 µM) | 0.06 (≈ 0.138 µM) | 0.03 (≈ 0.0689 µM) | 0.015 (≈ 0.0344 µM) | 0.03 (≈ 0.0689 µM) | 0.002 (≈ 0.00459 µM) | 0.015 (≈ 0.0344 µM) | 0.25 (≈ 0.574 µM) | – | 0.06 (≈ 0.138 µM) | – | 0.015 (≈ 0.0344 µM) | – | 0.06 (≈ 0.138 µM)
